Screening results deposited in PubChem BioAssay by Broad Institute.
This is a sample that favours compounds with a hit; in the whole collection about 3.6% have one here.
T cruzi repl: T. cruzi replication inhibition. T. cruzi beta-gal in NIH3T3, luminescence, 90 h. inhibition, % (no concentration beside the values). hit rate 1.4% among 300,000;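 active means mean inhibition across valid replicates above about 55%, limit read from the data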;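 further: signal also drops with host cell toxicity which is not excluded here; 0% = plate median of DMSO wells and 100% = zero luminescence signal; higher percent means less beta-gal luminescence so fewer parasites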
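Incubation – ≥90 h infection period, 3 h prior cell attachment · System – NIH/3T3 fibroblasts plus reporter T. cruzi · Doses – compound pinned at 50 nL/well, DMSO · Read-out basis – percent inhibition of parasite-derived β-gal signal · Signal – luminescent β-galactosidase signal after 60 min lysis · Also added – 5000 T. cruzi trypomastigotes/well · Medium – Low-serum DMEM with 2% FBS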
HIF act: HIF pathway transcriptional activation; U2OS HRE-luciferase reporter, luminescence; normalized: DMSO 0%, desferrioxamine 100%; activation, % at 7.5 µM (by protocol); hit rate 0.32% among 300,000; AID 1910;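 active means mean activation of at least 10% of the iron chelator positive control signal, with at least half of replicates also reaching 10%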
CSC inhib: blocks cancer stem cells. cancer stem cell-like cells viability, luminescence. inhibition, % at 7.5 µM. hit rate 1.1% among 300,000. AID 2717; in the data active means inhibition above about 75%; tested in HMLE shEcad cells
PfHsp90 yeast 2: inhibits growth of yeast expressing Plasmodium falciparum Hsp90 | S. cerevisiae expressing PfHsp90, BacTiter-Glo ATP, 48 h; yeast lacking PDR1 and PDR3 efflux regulators | inhibition, % at 9.4 µM | hit rate 0.32% among 310,000;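 active means every replicate shows inhibition above about 80%, whatever the replicate mean, limit read from the data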;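 further: 0% = DMSO neutral controls and 100% = 20 µM radicicol positive controls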
SKKanGAS inh: inhibitors of SKKanGAS S. pyogenes growth in kanamycin (SK-promoter or general growth effect) | AID 1662 | inhibition, % at 7.5 µM | BacTiter-Glo, 6 h | hit rate 1.3% among 300,000;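 active means mean replicate score, as percent of positive control median, at least 50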;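 further: strain carries kanamycin resistance gene driven by streptokinase promoter and grows in 40 µg/ml kanamycin; loss of luminescence reflects streptokinase promoter inhibition or plain growth inhibition; 0% = median of DMSO wells and 100% = positive control at its reference dose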
Beta cell apopt: blocks beta cell apoptosis | protection from apoptosis, % (no concentration beside the values) | hit rate 0.8% among 300,000 | INS-1E cytokine-induced death, ATP luminescence, 48 h; percent of positive-control rescue, neutral wells zero;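 active means Every replicate reaches about 75%, or at least half do and their mean reaches it too, limit read from the data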;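 further: 0% = cytokine-treated negative control wells and 100% = positive control rescue; higher means more ATP so stronger rescue from cytokine killing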
Active calls of the source: *; ? = inconclusive; . = no result shown.

SMILES	T cruzi repl	HIF act	CSC inhib	PfHsp90 yeast 2	SKKanGAS inh	Beta cell apopt
CC1=C(C(=O)O)CC(S(=O)(=O)O)C1(C)C (centres undefined)	.	.	.	-2.0	.	.
CCOc1ccc(NC(=O)N(Cc2ccc(C)cc2)Cc2ccccn2)cc1	-0.3	-1.8	0.6	8.1	-1.6	3.9
Nc1cc(-c2ccc(OC(F)(F)F)cc2)nn1-c1ccc(Cl)c(Cl)c1	5.4	-0.5	82.5*	.	66.9*	-9.7
CSc1nsc(SCC(=O)Nc2ccc(C(N)=O)cc2)n1	19.0	-0.1	-3.1	-32.7	-1.8	1.2
CCN(CC)CCC(=O)Nc1cccc2c1C(=O)c1ccccc1C2=O	55.8*	26.3*	24.7	-11.7	5.4	98.0*
C=CCNc1ncnc2c1[nH]c1ccccc12	14.1	0.8	-14.1	-10.5	-2.9	5.5
O=C(CC(C(=O)N1CCc2ccccc21)n1ccnc1)N1CCc2ccccc2C1 (centres undefined)	72.2*	-0.3	5.6	.	6.0	-1.2
Cc1oc2cc3oc(=O)c(CCC(=O)NCCN4CCOCC4)c(C)c3cc2c1C	-0.4	0.9	-9.0	-14.9	2.3	8.0
Cc1cccc(NC(=O)CCS(=O)(=O)c2cccc3nonc23)c1C	16.9	-6.5	.	-1.3	3.9	-4.8
O=S(=O)(c1ccccc1)N1CCN(c2ncnc3scc(-c4ccccc4)c23)CC1	24.4	0.0	18.0	1.9	-4.8	10.5
CN(C)c1ccnc(Nc2ccc(O)cc2)c1C#N	-7.7	-0.3	5.8	2.9	-0.4	-3.0
Cc1[nH]c2ccc(F)cc2c1CCN(Cc1cccnc1)C(=S)Nc1cccc(F)c1	64.7*	-11.1	-4.1	5.1	6.0	-0.4
CCCCCc1cc(O)c2c(C)cc(=O)oc2c1	5.4	0.4	60.9	16.6	12.5	130.0*
Cc1ccc(-c2cc(C(=O)Nc3ccc(S(=O)(=O)Nc4cc(C)on4)cc3)c3ccccc3n2)c(C)c1	-14.5	0.8	8.4	-8.7	53.7*	-4.3
CC(=O)O[C@H]1[C@@H](O)[C@H](O)[C@H](Oc2c(O)c(C)c3c4c2[C@@H](C)CC[C@@H]4[C@@H](C)C[C@H]3C=C(C)C)O[C@H]1C	.	.	105.9*	?	.	8.1
O=C(COC(=O)C1Cc2ccccc2CN1C(=O)c1ccccc1)Nc1ccc(SC(F)F)cc1 (centres undefined)	-27.4	-0.3	-5.0	6.8	-13.9	-1.2
COc1ccc(-n2nc([N+](=O)[O-])c(=NCCc3ccccc3)n2O)cc1	31.0	1.4	16.0	-118.0	-2.1	12.1
C=C(C)C1CC=C(CN2CCN(Cc3ccccc3)CC2)CC1 (centres undefined)	57.3*	1.6	3.2	-6.6	0.5	-0.5
CC(C)c1cccc(OCCCCN(C)C)c1	65.0*	0.3	-0.6	19.2	2.8	.
COCCOC(=O)/C(=C/c1ccc(OC(=O)c2ccccc2)cc1)C(C)=O	2.9	0.4	18.4	108.2*	1.9	-5.6
C=CC(C)(C)c1c(O)c(CC=C(C)C)c(O)c2c(=O)c3ccc(O)c(O)c3oc12	?	0.3	-7.0	105.5*	103.3*	106.7*
Oc1ccc(NC(=S)N=Nc2c(O)[nH]c3ccccc23)cc1	-34.7	1.1	12.3	-33.2	7.3	3.0
Cc1ccc(NC2=C/C(=N\S(=O)(=O)c3cccs3)c3ccccc3C2=O)c(C)c1	56.8*	-31.7	-6.2	6.9	100.4*	114.3*
COc1ccc(CN(C)C(=O)c2ccc(NC(=O)CC3SC(N4CCCCC4)=NC3=O)cc2)c(OC)c1 (centres undefined)	.	.	.	-18.4	.	.
CC(=O)/C(=N\Nc1ccccc1)Oc1ccc(Br)cc1	27.1	0.0	0.2	.	0.3	-0.8
CCCc1cc2c(=O)c(-c3ccc4c(c3)OCCO4)coc2cc1OC(=O)c1ccco1	7.3	0.3	88.7*	10.8	7.6	4.3
CCN(CC)S(=O)(=O)c1ccc(Cl)c(C(=O)Nc2ccc(Cl)cc2[N+](=O)[O-])c1	-8.6	-0.6	6.8	-50.4	6.2	99.7*
O=[N+]([O-])c1ccccc1-c1cc(-c2ccccc2O)n[nH]1	-2.1	0.0	.	2.0	5.2	.
CC(=O)Nc1ccc(N=Cc2c(O)ccc3ccccc23)cc1	-4.3	-1.3	-4.5	0.7	14.0	-8.1
Oc1ccc(Br)cc1-c1cc(-c2ccccc2)n[nH]1	3.2	1.4	120.4*	-4.2	80.3*	20.8
